# In ChEMBL document CHEMBL1153915, “[18F]FEAC and [18F]FEDAC: Two novel positron emission tomography ligands for peripheral-type benzodiazepine receptor in the brain” (Bioorg Med Chem Lett, 2009):
# Experiments:
# Translocator protein [1] = target: T1, Translocator protein (Rattus norvegicus, UniProt P16257); assay: Displacement of [11C]DAA1106 from PBR receptor in rat brain membrane; assay type: cell membranes
# [2] = Displacement of [11C]flumazenil from CBR receptor in rat brain membrane; assay type: cell membranes
# In short: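 Competition against [11C]flumazenil binding in rat brain homogenate; Ki derived; mean ± SD from duplicate homogenates.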
# [3] = Distribution coefficient, log D in octanol/phosphate buffer at pH 7.4 by shaking flask method; assay type: physicochemical
# Translocator protein [4] = target: T1, Translocator protein; assay: Displacement of [11C]PK11195 from PBR receptor in rat brain membrane; assay type: cell membranes
# Striatum [5] = assay: Drug uptake in non-lesioned Sprague-Dawley rat striatum assessed as standardized uptake value; assay type: ADME, tissue-based; details: in vivo
# In short: (§1)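 Dynamic small-animal PET of [18F]-labelled ligand in neuroinflammatory rats (n = 4). Striatal time-activity curves are expressed as SUV = (radioactivity per cm3 tissue / injected radioactivity) × g body weight, as mean ± SD.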
# Striatum [6] = assay: Drug uptake in kainic acid-lesioned Sprague-Dawley rat striatum assessed as standardized uptake value; assay type: ADME, tissue-based; details: in vivo; in short: as §1
# Striatum [7] = assay: Ratio of drug uptake in kainic acid-lesioned to non-lesioned Sprague-Dawley rat striatum after 10 to 20 mins; assay type: ADME, tissue-based; details: in vivo
# In short: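 From small-animal PET time-activity curves in neuroinflammatory rats (n = 4), the radioactivity in the lesioned striatum is divided by that in the non-lesioned striatum over the scan, and the maximum ratio is taken.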
# T1 sequence (P16257 whole entry, looked up): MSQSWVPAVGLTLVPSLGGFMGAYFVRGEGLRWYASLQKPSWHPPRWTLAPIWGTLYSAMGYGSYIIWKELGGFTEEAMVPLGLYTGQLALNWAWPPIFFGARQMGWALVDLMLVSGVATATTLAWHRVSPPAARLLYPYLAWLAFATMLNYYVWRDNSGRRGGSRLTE
smiles,measurement,setting,value
COc1ccc(OCCF)c(CN(C(C)=O)c2cc(F)ccc2Oc2ccccc2)c1,Ki,Translocator protein [1],0.08 nM
same,Ki,[2],> 1000 nM
same,logD,[3],3.8
CN(Cc1ccccc1)C(=O)Cn1c(=O)n(CCF)c2cnc(-c3ccccc3)nc21,Ki,[2],8400 nM
same,logD,[3],3.2
same,Ki,Translocator protein [4],1.34 nM
Cn1c(=O)n(CC(=O)N(CCF)Cc2ccccc2)c2nc(-c3ccccc3)ncc21,Ki,[2],> 8400 nM
same,logD,[3],3.1
same,Ki,Translocator protein [4],0.51 nM
COc1ccc(OCC[18F])c(CN(C(C)=O)c2cc(F)ccc2Oc2ccccc2)c1,SUV,Striatum [5],1.3
same,SUV,Striatum [6],1.5
CCN(Cc1ccccc1)C(=O)Cn1c(=O)n(CC[18F])c2cnc(-c3ccccc3)nc21,SUV,Striatum [5],0.8
same,Ratio,Striatum [7],2.5
same,SUV,Striatum [6],1.2
CCN(Cc1ccccc1)C(=O)Cn1c(=O)n(C)c2cnc(-c3ccccc3)nc21,Ki,[2],> 8400 nM
same,logD,[3],3.3
same,Ki,Translocator protein [4],0.2 nM
CCN(Cc1ccccc1)C(=O)Cn1c(=O)n(CCF)c2cnc(-c3ccccc3)nc21,Ki,[2],> 8400 nM
same,logD,[3],3.6
same,Ki,Translocator protein [4],0.49 nM
CN(Cc1ccccc1)C(=O)Cn1c(=O)n(CC[18F])c2cnc(-c3ccccc3)nc21,SUV,Striatum [5],0.9
same,Ratio,Striatum [7],2.5
same,SUV,Striatum [6],1.6
CCC(C)N(C)C(=O)c1cc2ccccc2c(-c2ccccc2Cl)n1 (stereo not given) [PK-11195],Ki,[2],> 8400 nM
same,logD,[3],3.7
